# ChEMBL document CHEMBL3400013, “Synthesis and biological activity evaluation of hydrazone derivatives based on a Tröger's base skeleton” (Bioorg Med Chem, 2015)
# The source made the active and inactive calls. The rule behind the calls is not given here.
# Experiments:
# Nucleic Acid [1] = experiment: Binding affinity to DNA (unknown origin) assessed as DNA intercalation by UV-visible spectrophotometry in presence of Cu2+; type: nucleic-acid assay
# [2] = Cytostatic activity against human CEM-DNR cells after 72 hrs by MTT assay; type: functional, cell-based
# Method in brief: (§1)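 Cells were seeded at 25,000–30,000 per well and pre-incubated for 24 h at 37°C in 5% CO2. Four-fold compound dilutions were added in duplicate and incubated for 72 h. MTT was added for 1–4 h, and formazan was dissolved in 10% aq SDS (pH 5.5) overnight at 37°C. OD was read at 540 nm. IC50 came from dose-response curves, mean ± SD of eight independent experiments.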
# Escherichia coli [3] = experiment: Antimicrobial activity against multidrug-resistant Escherichia coli C/16702 up to 200 uM after 24 to 48 hrs by broth microdilution method; type: functional, organism-based
# BJ [4] = experiment: Selectivity index, ratio of IC50 for human BJ cells to IC50 for human p53-/- HCT116 cells; type: functional
# [5] = Cytostatic activity against human K562-TAX cells after 72 hrs by MTT assay; type: functional, cell-based; method in brief: as §1
# HCT-116 [6] = experiment: Selectivity index, ratio of IC50 for human MRC5 cells to IC50 for human HCT116 cells; type: functional
# K562 = experiment: Selectivity index, ratio of IC50 for human MRC5 cells to IC50 for human K562 cells; type: functional
# CCRF-CEM [7] = experiment: Induction of apoptosis in human CCRF-CEM cells assessed as inhibition of DNA synthesis at IC50 after 24 hrs by propidium iodide/BrdU staining by flow cytometry; type: functional; set-up: scale not given: the % may be the effect or the level left
# [8] = Cytostatic activity against human p53-/- HCT116 cells after 72 hrs by MTT assay; type: functional, cell-based; conditions: HCT-116, 72 h; method in brief: as §1
# CCRF-CEM [9] = experiment: Induction of apoptosis in human CCRF-CEM cells assessed as inhibition of RNA synthesis at IC50 after 24 hrs by propidium iodide/BrU staining by flow cytometry; type: functional; set-up: scale not given: the % may be the effect or the level left
# CCRF-CEM [10] = experiment: Cell cycle arrest in human CCRF-CEM cells assessed as accumulation at S phase at IC50 after 24 hrs by propidium iodide staining-based flow cytometry; type: functional
# Method in brief: (§2)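 Cells were then fixed in 70% ethanol, washed in hypotonic citrate buffer, treated with RNase (50 µg/mL) and stained with propidium iodide. Flow cytometry used a 488 nm laser. Apoptosis was scored as the percentage of particles with propidium content below G0/G1.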
# CCRF-CEM [11] = experiment: Cell cycle arrest in human CCRF-CEM cells assessed as accumulation at G2/M phase at 5 times IC50 after 24 hrs by propidium iodide staining-based flow cytometry; type: functional; method in brief: as §2
# [12] = Metal chelating activity of the compound assessed as formation of Mg2+ complex by UV-vis spectrometry; type: physicochemical
# CCRF-CEM [13] = experiment: Induction of apoptosis in human CCRF-CEM cells assessed as mitotic cells at IC50 after 24 hrs by pH3Ser10+ labeling-based flow cytometry; type: functional
# BJ [14] = experiment: Selectivity index, ratio of IC50 for human BJ cells to IC50 for human CCRF-CEM cells; type: functional; conditions: pooled result: one value given for 2 cell lines, strains, targets or settings
# Nucleic Acid [15] = experiment: Binding affinity to DNA (unknown origin) assessed as DNA intercalation by UV-visible spectrophotometry; type: nucleic-acid assay
# Pseudomonas aeruginosa = experiment: Antimicrobial activity against Pseudomonas aeruginosa CCM 395 up to 200 uM after 24 to 48 hrs by broth microdilution method; type: functional, organism-based
# A549 [16] = experiment: Cytostatic activity against human A549 cells after 72 hrs by MTT assay; type: functional, cell-based; conditions: A549, 72 h; method in brief: as §1
# A549 [17] = experiment: Selectivity index, ratio of IC50 for human BJ cells to IC50 for human A549 cells; type: functional
# MRC5 [18] = experiment: Selectivity index, ratio of IC50 for human MRC5 cells to IC50 for human K562-TAX cells; type: functional
# CEM-DNR = experiment: Selectivity index, ratio of IC50 for human MRC5 cells to IC50 for human CEM-DNR cells; type: functional
# Enterococcus faecalis = experiment: Antimicrobial activity against Enterococcus faecalis CCM 4224 up to 200 uM after 24 to 48 hrs by broth microdilution method; type: functional, organism-based
# Escherichia coli [19] = experiment: Antimicrobial activity against Escherichia coli CCM 3954 up to 200 uM after 24 to 48 hrs by broth microdilution method; type: functional, organism-based
# CCRF-CEM [20] = experiment: Induction of apoptosis in human CCRF-CEM cells assessed as mitotic cells at 5 times IC50 after 24 hrs by pH3Ser10+ labeling-based flow cytometry; type: functional
# HCT-116 [21] = experiment: Selectivity index, ratio of IC50 for human MRC5 cells to IC50 for human p53-/- HCT116 cells; type: functional
# Staphylococcus aureus [22] = experiment: Antimicrobial activity against Staphylococcus aureus CCM 3953 up to 200 uM after 24 to 48 hrs by broth microdilution method; type: functional, organism-based
# BJ [23] = experiment: Cytostatic activity against human BJ cells after 72 hrs by MTT assay; type: ADME, cell-based; method in brief: as §1
# Staphylococcus aureus [24] = experiment: Antimicrobial activity against methicillin-resistant Staphylococcus aureus MRSA 4591 up to 200 uM after 24 to 48 hrs by broth microdilution method; type: functional, organism-based
# Nucleic Acid [25] = experiment: Binding affinity to DNA (unknown origin) assessed as DNA intercalation by UV-visible spectrophotometry in presence of Co2+; type: nucleic-acid assay
# CCRF-CEM [26] = experiment: Cell cycle arrest in human CCRF-CEM cells assessed as accumulation at G2/M phase at IC50 after 24 hrs by propidium iodide staining-based flow cytometry; type: functional; method in brief: as §2
# [27] = Metal chelating activity of the compound assessed as formation of Ni2+ complex by UV-vis spectrometry; type: physicochemical
# BJ [28] = experiment: Selectivity index, ratio of IC50 for human BJ cells to IC50 for human CEM-DNR cells; type: functional
# Candida tropicalis = experiment: Antifungal activity against Candida tropicalis up to 200 uM after 24 to 48 hrs by broth microdilution method; type: functional, organism-based
# CCRF-CEM [29] = experiment: Induction of apoptosis in human CCRF-CEM cells assessed as inhibition of RNA synthesis at 5 times IC50 after 24 hrs by propidium iodide/BrU staining by flow cytometry; type: functional; set-up: scale not given: the % may be the effect or the level left
# BJ [30] = experiment: Selectivity index, ratio of IC50 for human BJ cells to IC50 for human K562-TAX cells; type: functional
# Nucleic Acid [31] = experiment: Binding affinity to DNA (unknown origin) assessed as DNA intercalation by UV-visible spectrophotometry in presence of Ni2+; type: nucleic-acid assay
# MRC5 [32] = experiment: Cytostatic activity against human MRC5 cells after 72 hrs by MTT assay; type: ADME, cell-based; conditions: MRC5, 72 h; method in brief: as §1
# CCRF-CEM [33] = experiment: Cytostatic activity against human CCRF-CEM cells after 72 hrs by MTT assay; type: functional, cell-based; method in brief: as §1
# [34] = Metal chelating activity of the compound assessed as formation of Cr3+ complex by UV-vis spectrometry; type: physicochemical
# CCRF-CEM [35] = experiment: Induction of apoptosis in human CCRF-CEM cells assessed as inhibition of DNA synthesis at 5 times IC50 after 24 hrs by propidium iodide/BrdU staining by flow cytometry; type: functional; set-up: scale not given: the % may be the effect or the level left
# CCRF-CEM [36] = experiment: Induction of apoptosis in human CCRF-CEM cells assessed as apoptotic cells at 5 times IC50 after 24 hrs by propidium iodide staining-based flow cytometry; type: functional; method in brief: as §2
# BJ [37] = experiment: Selectivity index, ratio of IC50 for human BJ cells to IC50 for human K562 cells; type: functional
# Candida parapsilosis = experiment: Antifungal activity against Candida parapsilosis up to 200 uM after 24 to 48 hrs by broth microdilution method; type: functional, organism-based
smiles,measurement,setting,value
O=C(N/N=C/c1nccc2ccccc12)c1ccc2c3c(ccc2c1)N1Cc2c(ccc4cc(C(=O)N/N=C/c5nccc6ccccc56)ccc24)N(C3)C1,Activity,Nucleic Acid [1],Active
same,IC50,[2],6290 nM
same,Activity,Escherichia coli [3],inactive
same,Ratio IC50,BJ [4],4
same,IC50,[5],10100 nM
same,Ratio IC50,HCT-116 [6],5.7
same,Ratio IC50,K562,121.9
same,Activity,CCRF-CEM [7],52.93%
same,IC50,[8],25300 nM
same,Activity,CCRF-CEM [9],44%
same,Activity,CCRF-CEM [10],38.56%
same,Activity,CCRF-CEM [11],13.57%
same,Activity,[12],Not Active
same,Activity,CCRF-CEM [13],1.65%
same,Ratio IC50,BJ [14],172
same,Activity,Nucleic Acid [15],inactive
same,Activity,Pseudomonas aeruginosa,inactive
same,IC50,A549 [16],18600 nM
same,Ratio IC50,A549 [17],5.4
same,Ratio IC50,MRC5 [18],9.9
same,Ratio IC50,CEM-DNR,15.9
same,Activity,Enterococcus faecalis,inactive
same,Activity,Escherichia coli [19],inactive
same,Activity,CCRF-CEM [20],1.52%
same,Ratio IC50,HCT-116 [21],4
same,Activity,Staphylococcus aureus [22],inactive
same,IC50,BJ [23],> 100000 nM
same,Activity,Staphylococcus aureus [24],inactive
same,Activity,Nucleic Acid [25],Active
same,Activity,CCRF-CEM [26],15.35%
same,Activity,[27],Active
same,Ratio IC50,BJ [28],15.9
same,Activity,Candida tropicalis,inactive
same,Activity,CCRF-CEM [29],16.94%
same,Ratio IC50,BJ [30],9.9
same,Activity,Nucleic Acid [31],Active
same,IC50,MRC5 [32],> 100000 nM
same,IC50,CCRF-CEM [33],580 nM
same,Activity,[34],Not Active
same,Activity,CCRF-CEM [35],43.36%
same,Activity,CCRF-CEM [36],10.73%
same,Ratio IC50,BJ [37],121.9
same,Activity,Candida parapsilosis,inactive
O=C(N/N=C/c1ccccc1O)c1ccc2c3c(ccc2c1)N1Cc2c(ccc4cc(C(=O)N/N=C/c5ccccc5O)ccc24)N(C3)C1,Activity,Nucleic Acid [1],Active
same,IC50,[2],4250 nM
same,Activity,Escherichia coli [3],inactive
same,Ratio IC50,BJ [4],1.7
same,IC50,[5],830 nM
same,Ratio IC50,HCT-116 [6],0.8
same,Ratio IC50,K562,0.6
same,Activity,CCRF-CEM [7],50.71%
same,IC50,[8],190 nM
same,Activity,CCRF-CEM [9],59.79%
same,Activity,CCRF-CEM [10],50.31%
same,Activity,CCRF-CEM [11],18.92%
same,Activity,[12],Not Active
same,Activity,CCRF-CEM [13],0.62%
same,Ratio IC50,BJ [14],0.9
same,Activity,Nucleic Acid [15],inactive
same,Activity,Pseudomonas aeruginosa,inactive
same,IC50,A549 [16],980 nM
same,Ratio IC50,A549 [17],0.3
same,Ratio IC50,MRC5 [18],0.4
same,Ratio IC50,CEM-DNR,0.1
same,Activity,Enterococcus faecalis,inactive
same,Activity,Escherichia coli [19],inactive
same,Activity,CCRF-CEM [20],0.01%
same,Ratio IC50,HCT-116 [21],1.7
same,Activity,Staphylococcus aureus [22],inactive
same,IC50,BJ [23],270 nM
same,Activity,Staphylococcus aureus [24],inactive
same,Activity,Nucleic Acid [25],Active
same,Activity,CCRF-CEM [26],19.09%
same,Activity,[27],Active
same,Ratio IC50,BJ [28],0.1
same,Activity,Candida tropicalis,inactive
same,Activity,CCRF-CEM [29],83.92%
same,Ratio IC50,BJ [30],0.4
same,Activity,Nucleic Acid [31],Active
same,IC50,MRC5 [32],390 nM
same,IC50,CCRF-CEM [33],360 nM
same,Activity,[34],Not Active
same,Activity,CCRF-CEM [35],5.94%
same,Activity,CCRF-CEM [36],50.23%
same,Ratio IC50,BJ [37],0.6
same,Activity,Candida parapsilosis,inactive
